Compound activity from PubChem.
Yeast growth inh: chemicals that inhibit yeast BB579 growth in restrictive medium (lifespan-shortening candidates); S. cerevisiae BB579 growth, OD615, 48 h; inhibition, % at 10 µM; 0.51% of 140,000 active;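 active = inhibition above a set limit, 3 SD over the mean compound inhibition, cut at about 44% in these data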
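test system = yeast BB579 (DeaD) | buffer or medium = restrictive CSMM-D medium | doses = single compound dose of 10 µM, 0.25% DMSO final | times = 4 h preincubation and 48 h exposure at 30 °C | technique = culture absorbance at 615 nm | benchmarks = amphotericin B 10 µg/mL, positive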
RAM network inh: inhibitors of the yeast RAM network. S. cerevisiae dse1pr::URA3 reporter, 5-FOA growth OD615, 2 d; analog-sensitive cbk1-as2 kinase mutant strain. inhibition, % at 50 µM. 1.8% of 190,000 active. AID 868;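 active = inhibition above a set limit, 3 SD over mean compound inhibition, cut at about 8.4% in these data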;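 also: 0% = DMSO-only wells with no growth and 100% = 10 µM 1-NA-PP1 full growth; inhibition rescues growth on 5-FOA so higher OD means more RAM inhibition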
Yeast life ext: yeast lifespan extension; 0.68% of 130,000 active; inhibition of the nicotinamide effect, % at 10 µM; S. cerevisiae growth with nicotinamide, OD615; deaD strain in restrictive glucose medium;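 active = inhibition above a set limit, placed 3 SD over the median of all compounds, cut at about 26% in these data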;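 also: 0% = nicotinamide-treated wells and 100% = cells grown without nicotinamide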
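Assay system: engineered S. cerevisiae DeaD replicative-lifespan strain, galactose-grown log-phase cells; Buffer or medium: CSMM-D glucose medium, restrictive; Probe or stimulus: nicotinamide 1.5 mM; Compound: single dose 10 µM compound, 0.25% DMSO; Schedule: 4 h preincubation then 48 h treatment at 30 °C; Technique: OD615 measurement.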
Phagocytosis inh: inhibitors of macrophage phagocytosis | J774A.1 macrophage IgG-bead phagocytosis, imaging | inhibition, % at 5 µM | 0.07% of 110,000 active;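 active = inhibition above the mean of the plate negative controls plus 5 SD, cut at about 13% in these data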;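 also: phagocytic index as fraction of beads internalized from green versus red external bead signal; plate controls were DMSO negative control for no effect and cytochalasin-D positive control for full effect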
* hit, by the source's call; nt = no result shown. An excerpt weighted towards active compounds, which were near 2.7% of everything screened.

SMILES	Yeast growth inh	RAM network inh	Yeast life ext	Phagocytosis inh
CC1(C)CC(=O)C(=Cc2cn(CCC#N)nc2-c2ccc(Cl)cc2)C(=O)C1	-51.1	2.8	38.8*	-3.9
Cc1ccccc1CN1CCN(S(=O)(=O)c2ccc(F)cc2)CC1	-39.3	0.9	-3.3	nt
COc1ccccc1NC(=O)Cc1noc(CSc2cc(C)c3ccccc3n2)n1	-52.2	5.3	-25.6	-0.7
O=C(CSc1nnc(Cc2cccs2)n1Cc1ccco1)Nc1cccc(Cl)c1	-31.9	3.1	-16.3	-1.0
O=S1(=O)C=C(Sc2nc3ccccc3s2)c2ccccc21	-11.2	2.4	69.1*	2.9
C=CCn1c(CNC(=O)c2ccccc2F)nnc1SCC(=O)NC(C)c1ccccc1 (configuration not stated)	nt	1.5	nt	nt
O=C(N/N=C1\CCCc2c1[nH]c1ccc([N+](=O)[O-])cc21)c1ccncc1	-16.9	8.4*	4.8	-6.5
COCCn1c(SCC(=O)NCc2ccc3c(c2)OCO3)nc2ccccc2c1=O	nt	1.0	nt	nt
CCCC[C@H](CN(N=O)[C@@H](Cc1ccccc1)CN(C)N=O)N(CCc1ccccc1)N=O	nt	8.9*	nt	nt
Cc1ccc2c(c1)c1c(n2C)-c2[nH]ncc2CC1	99.4*	1.6	nt	nt
O=C(Oc1cc(=O)n2ccccc2n1)c1ccccc1	-17.4	-0.9	43.4*	-7.9
Cc1ccc(S(=O)(=O)Oc2ccc(C3C4=C(CCCC4=O)N(CCC(=O)O)C4=C3C(=O)CCC4)cc2Cl)cc1	-34.7	8.9*	0.0	-4.6
O=C(O)c1ccc(N(c2ccccc2)c2ccccc2)cc1	44.4*	2.0	nt	nt
CCN(CC)C(=O)c1sc(NC(=O)C(Sc2ccccc2)c2ccccc2)c(C(=O)OC(C)C)c1C (configuration not stated)	-51.1	9.6*	-8.9	-0.3
COc1ccc(CNC(=O)c2cc(-c3ccccc3OC)on2)cc1	-34.6	8.6*	-16.5	-2.3
O=C(Nc1ccccc1)C1=C[C@@H](c2ccccc2)C[C@@H](OCc2ccc(CO)cc2)O1	nt	9.9*	nt	nt
Cc1ccc(/C=C2\SC(N3CCN(C(c4ccccc4)c4ccccc4)CC3)=NC2=O)o1	-16.7	2.6	6.5	-1.8
CCOC(=O)c1c(/N=C/c2cccc([N+](=O)[O-])c2O)sc(C)c1C	75.3*	-0.4	-5.7	nt
Cc1ccc(Oc2nccc(-c3ccc(Cl)cc3)n2)cc1	-4.1	1.5	-7.2	-0.8
CCOc1ccc(NC(=O)CNC(=O)c2ccc(OC)c(OC)c2)cc1	-27.2	8.8*	2.7	-0.7
O=C(Oc1c(Cl)cc(Cl)c2cccnc12)c1cccs1	98.9*	0.4	nt	nt
Cc1cccc(C)c1N1CCN(S(=O)(=O)c2ccc(F)cc2)CC1	-56.9	9.2*	-1.0	-0.6
COc1ccc(OC)c(NC(=O)c2ccc3c(=O)n(CCc4ccccc4)c(=S)[nH]c3c2)c1	-20.8	3.1	-3.9	-3.7
COc1cccc(-c2ccc(-c3noc(-c4ccccc4F)n3)c(OC)n2)c1	-38.2	11.0*	-7.6	2.7
COC(=O)c1ccc(/C=C/C(=O)c2cccc(OC)c2)cc1	0.4	2.6	-1.3	-9.3
SMILES	Yeast growth inh	RAM network inh	Yeast life ext	Phagocytosis inh
O=C(Nc1ccc(Cl)cn1)c1ccc(COc2ccccc2Br)o1	nt	11.1*	nt	nt
C/C(=N\O)C(=O)NCCN(C)C	12.1	0.8	4.5	-9.1
Cc1cccc(CSC(Nc2ccc(F)cc2)=C(C#N)C#N)c1	-71.9	7.3	1.6	-3.0
COc1ccc(CN(CC(=O)NC2CCCC2)C(=O)c2ccc(-c3ccccc3)[nH]2)cc1	nt	8.8*	nt	nt
Cc1cccc2nc(CSc3nc4cc([N+](=O)[O-])ccc4s3)cn12	-66.2	-0.7	-0.7	-10.5
COc1ccc(N2Cc3cccc(C(=O)NC(C)CCc4ccco4)c3C2=O)cc1 (configuration not stated)	-81.0	7.2	-6.1	0.1
Cc1c(C(=O)NCCSCc2ccc(Cl)cc2Cl)cccc1[N+](=O)[O-]	-32.5	10.8*	-4.4	3.3
CCOc1ccc(NC(=O)c2cccc(OC(=S)N3CCC(C)CC3)c2)cc1	-27.0	6.3	-10.8	nt
CC1=NNC(=O)C1CCC(=O)N/N=C/C(Br)=C/c1ccccc1 (configuration not stated)	-0.6	-1.3	34.7*	-8.9
COc1ccc(S(=O)(=O)n2ccc(C(C)Oc3ccc(-c4ccccc4)c(F)c3)n2)cc1 (configuration not stated)	-88.4	4.2	-0.2	0.6
COc1cc([N+](=O)[O-])ccc1NC(=O)CSc1nccn1C	nt	0.8	nt	nt
CCCn1c(C(C)NC(C)=O)nc2ccccc21 (configuration not stated)	43.7*	2.6	-2.4	-1.3
Fc1ccc(-c2csc(-c3ccncc3)n2)cc1	nt	1.0	nt	nt
CCOc1cc(C2c3c(oc4cc(C)c(Cl)cc4c3=O)C(=O)N2Cc2ccco2)ccc1O (configuration not stated)	-61.7	8.4*	-8.3	3.1
O=C(O)Cc1ccc2sc(-c3ccccc3)nc2c1	48.6*	-0.1	-8.6	-1.7
O=C(NS(=O)(=O)Oc1ccc(F)c(Cl)c1)OC[C@@H]1CCCN2CCCCC12 (some centres not stated)	nt	5.1	nt	nt
CCCSc1cc(NCCOC(=O)CCC)c([N+](=O)[O-])c2nonc12	2.3	5.2	28.3*	-4.9
CC1CCCC(NC(=O)COC(=O)CCc2ccccc2)C1C (configuration not stated)	nt	-0.2	nt	nt
COC(=O)c1ccccc1NS(=O)(=O)c1ccc(Cl)nc1	nt	2.1	nt	nt
COc1ccc(NCc2nc3ccccc3n2CCOc2ccc(C)cc2)cc1	92.3*	-0.3	4.8	nt
O=C(O)CCc1ccc(-c2cccs2)n1CCc1ccccc1	nt	9.5*	nt	nt
Cc1cc(C)n(C(=O)CNC(=O)C(c2ccccc2)c2ccccc2)n1	-55.5	8.8*	nt	nt
COC(=O)c1cccc(S(=O)(=O)N(Cc2ccco2)Cc2cc3cc(OC)c(OC)cc3[nH]c2=O)c1	-31.3	8.9*	-4.1	0.4
CCN(CC)C(=O)c1sc(N)c(C(=O)OC(C)C)c1C	-30.8	-0.5	nt	nt
COc1ccc(OC)c2c1C(=O)c1ccccc1C2=O	22.6	0.7	-2.7	0.5
SMILES	Yeast growth inh	RAM network inh	Yeast life ext	Phagocytosis inh
O=C1CC(c2ccc(F)cc2)CC(O)=C1C=NCCN1CCNCC1 (configuration not stated)	-31.4	1.1	nt	nt
C=CCc1cc(/C=C2/NC(=O)N(CC(=O)OC)C2=O)cc(OC)c1O	nt	3.2	nt	nt
CN(C)N=C1c2cc(S(=O)(=O)N3CCOCC3)ccc2-c2ccc(S(=O)(=O)N3CCOCC3)cc21	-38.7	3.9	3.7	-3.3
C=CCNc1oc(Cc2cccc3ccccc23)nc1C#N	-5.1	5.6	-6.1	-0.3
COc1ccc(CN(C(=O)CSc2nnc(-c3ccccc3C)o2)c2ccc(F)cc2)cc1	-8.2	11.2*	nt	nt
O=C(NCc1ccccc1)C1=C[C@@H](c2ccccc2)C[C@@H](OCc2ccc(CO)cc2)O1	nt	7.6	nt	nt
COc1ccc(C2CC3(CC(C)(C)NC(=S)N3)Oc3cc(O)cc(C)c32)cc1 (configuration not stated)	-5.0	9.7*	1.1	-7.6
CCOC(=O)c1nn(-c2ccccc2)c2nnc(Cc3ccccc3)c(=O)n12	-13.1	0.9	31.6*	1.1
NC(=S)NN=C1c2cc(S(=O)(=O)N3CCOCC3)ccc2-c2ccc(S(=O)(=O)N3CCOCC3)cc21	-16.3	9.9*	4.0	nt
O=C(CCc1ccccc1)NCCCN1CCOCC1	5.6	0.7	65.9*	-0.1
